For the data set, the system named is MS2 coat protein. In words: apparent Kd, MS2 coat protein; higher = weaker binding; RNA-MaP array. An outline of the steps: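 Designed RNAs were transcribed on an Illumina sequencing chip from sequenced DNA templates. They were incubated at room temperature with fluorescently labeled MS2 coat protein at 1.5 nM to 3 μM, for 0.8–1.5 h at the lowest to 10–20 min at the highest concentrations, in Tris-HCl pH 7.5 buffer with KCl, MgCl2, BSA, DTT, tRNA and Tween20, with or without input ligand. Apparent Kd is the median of per-cluster binding-curve fits. Designs measured on fewer than 10 clusters were excluded.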

The mark [1] stands for this setting: designed as: ON switch for flavin mononucleotide, no ligand.
[2] abbreviates: ligand present: flavin mononucleotide, designed as: ON switch for flavin mononucleotide.
The mark [3] stands for this setting: designed as: OFF switch for flavin mononucleotide, no ligand.
[4] abbreviates: ligand present: flavin mononucleotide, designed as: OFF switch for flavin mononucleotide.
The mark [5] stands for this setting: designed as: ON switch for theophylline, no ligand.
The mark [6] stands for this setting: ligand present: theophylline, designed as: ON switch for theophylline.

In the case of “CGCCUAGGGUAUCAGGAUAUGACGGGCAUAACAUGAGGAUCACCCAUGUAAGAGUAGUACAGUUGUCAGAAGGGAUGAUCUAGAAU”, the “apparent Kd” value is, setting by setting: under setting [1], 162 nM; under setting [2], 25.5 nM.
As for “GUACACUCCACAGGAUAUGGUGUAGACCCUACGCCAGAAGGGUGCGUGGGUACAUGAGGAUCACCCAUGUUAAGUUUACAUACG”, the “apparent Kd” value is 12.9 nM under setting [3] and 15.5 nM under setting [4].
With “AAAUAUCAGUAGAAGGGCAUUUAAUCGAGACAUGCAGGAUAUACCAAUAACAGAUAAUUCUACAUGAGGAUCACCCAUGUACAG”, the “apparent Kd” value by setting is: under setting [1], 12.7 nM; under setting [2], 9.19 nM.
Consider “AGUGGGUGUUAUGAUACCAGCGUAAUACACAACAUGAGGAUCACCCAUGUGGAGCCUCGCCGCCCUUGGCAGCAUUGGGCCCGCA”, for which the “apparent Kd” value is, setting by setting: under setting [5], 212 nM; under setting [6], 344 nM.
For “UAGAUAAGAAUCAAGGAUAUGAAAAGGCACACAUGAGGAUCACCCAUGUCAAGCACAAAAUGACGUCAGAAGGUGAUAAGCAGCAA”, the “apparent Kd” value reads like this: under setting [1], 57.6 nM; under setting [2], 35 nM.
The corresponding values for “UUAACAUGAGGAUCACCCAUGUGAAGCCGGCGAUGAAUAGUACAGGAUAUCGAAUACCGCCUAGACGAGAAGGGUAUCAAUCGG” are 14.2 nM and 12.7 nM.
As for “UUAUAAGCACCUGAUACCAGUAUGAACCCGUACAUGAGGAUCACCCAUGUUAAUUUCUAUUACCCUUGGCAGCAGCCUUUUUCCU”, the “apparent Kd” value by setting is: under setting [5], 19.4 nM; under setting [6], 17.6 nM.
“CCAACAACGGAGAAGGCGUGACUGGUUUCACAGACAGUGUGGCACAUGAGGAUCACCCAUGUGAACGAGGAUAUCCGUGUGCGA”: the “apparent Kd” value is, setting by setting: under setting [1], 11.6 nM; under setting [2], 7.4 nM.
For “UCACUCCUGAUGGAUACCAGUUACUAACGCAACAUGAGGAUCACCCAUGUGAACACUCAGAACCCUUGGCAGCCAGGAGAACGAA”, the “apparent Kd” value under setting [5] is 48.2 nM and the “apparent Kd” value under setting [6] was determined as 25.5 nM.
Regarding “GGUCAGCAGUCGGCCGCCACUAGUAUACAUGAGGAUCACCCAUGUCCCUUGCGCCUCACCGAUUUUAGGACCGGGACACUGCCUG”, the “apparent Kd” value turned out to be 32.8 nM (designed as: OFF switch for tryptophan, no ligand) and 29.3 nM (ligand present: tryptophan, designed as: OFF switch for tryptophan).
Regarding “GUAGAGCUCAUAGGAUAUACUCGACCGGAGGCAGUAGAAGGAUGCGUCAAAUACAUGAGGAUCACCCAUGUGAUGGUAAUCGUC”, the “apparent Kd” value runs as follows: under setting [3], 13.6 nM; under setting [4], 14.4 nM.
With “CGUUCCAGGGAGAAGGGCUACAAGAUCUUUCCAGCAGGAUAUCCCAACAUGAGGAUCACCCAUGUAGUCGUGUUAUUGGCUAUA”, the “apparent Kd” value is, setting by setting: under setting [1], 243 nM; under setting [2], 86.4 nM.
Turning to “AAGGCGUCAGGAUAUACGUCAUCUUCAAAUAACAUAACAAUACAUGAGGAUCACCCAUGUAGAAGGGACCAGCC”, the “apparent Kd” value reads like this: under setting [3], 6.37 nM; under setting [4], 6.46 nM.
In the case of “AUAAAAGCCACAUGAGGAUCACCCAUGUAGCAGGAAGCCAGCAAGGAUAUCGCAACAGGAGGGAUCGAGAAGGAGCGUAACUAA”, the “apparent Kd” value reads like this: under setting [1], 23.7 nM; under setting [2], 18.2 nM.
For the sequence “UCGGACCGAGGAUAUACAGUUCGUGAAGGUAAGAUACACAGACAUGAGGAUCACCCAUGUAGAAGGCGGAGUCC”, the “apparent Kd” value reads like this: under setting [3], 12.1 nM; under setting [4], 15.6 nM.
For “UUCUACAUGAGGAUCACCCAUGUCCCUGGGACCCUUGCAUCCAGAAGGCACGACUAGAUGGUGUGUGAGGAUAUGGAGGCGCUU”, in that order: 162 nM and 144 nM.
For “GCUCUCCAAGGAUAUUAGGUGUGUUACAUGAGGAUCACCCAUGUUUUCCAAUGAAUCGUCUAAGAAGGUGGCUAUU”, in that order: 14.3 nM and 12.9 nM.
Turning to “GCAAGGUUUGUAGGAUAUCGCGUGUGAUUGAACAUGAGGAUCACCCAUGUGGAGGUUCCAUUAUCCGAGAAGGACAAGACUCGA”, the “apparent Kd” value under setting [3] is 155 nM and the “apparent Kd” value under setting [4] turned out to be 84.2 nM.
The corresponding values for “GACCAACAUGAGGAUCACCCAUGUCGAGUUGGAAGUUUUACGAGAAGGAUCCUCCUGCCGAGCGGAUAGGAUAUCGAAACGGAC” are 11.5 nM and 8.93 nM.
For the sequence “AGUUAGCCUGAUGAGGAUAUACACGCCCGGACAUGAGGAUCACCCAUGUUAACAAGUUAGCUAUUGUAGAAGGCAUCGAGGUGAUG”, the “apparent Kd” value stood at 44.8 nM under setting [1] and 33.5 nM under setting [2].
As to “UGACCAUGCGAGAAGGCGUACAUGAGGAUCACCCAUGUUCGUAGAACAAUCGGGUAAGCAUGGCACGAGGAUAUCGCCAAUGCC”, the “apparent Kd” value turned out to be 23.1 nM under setting [3] and 93.6 nM under setting [4].
Consider “GGAAGCCGCUAGAAGGAAUAGCACGGGUGCUAAUUAGGAUAUAGUGUCCCAGCACAUGAGGAUCACCCAUGUAUAACACGAUCC”, for which the “apparent Kd” value under setting [1] came out at 20.1 nM and the “apparent Kd” value under setting [2] worked out at 16.9 nM.
The corresponding values for “UUGUGGGCGCUUCAGGAUAUCGCAAAAGAAACAUGAGGAUCACCCAUGUGGCCGAAGCAACUGGGCGAGAAGGGAAAGGCCCGAAG” are 17.3 nM and 14.1 nM.

The apparent Kd is the concentration giving half-maximal binding under the conditions of the assay.

The values above are taken from the EternaBench riboswitch data.
